Activity calls are given as the source filed them.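 Rule for the calls: active = compounds whose fitted half-maximal concentration for reducing fibroblast viability is 100 µM or lower; inactive = the rest.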
Tested on: LL 47 lung fibroblast viability, ATP luminescence
Assay: inhibition of LL 47 lung fibroblast growth, concentration-response curve, selectivity screen for endothelial cell growth inhibitor project, cellular system, ATP luminescence readout (AID 821)
Summary of the method: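 Test system: human lung fibroblasts, LL 47 line / Amount: 1,150 cells/well / Schedule: 72 h compound treatment at 37 °C after overnight attachment / Technique: CellTiter-Glo luminescence readout of viable cells / Measure: percent viability relative to untreated wells, EC50 via 4-parameter fit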

SMILES | EC50
Cc1ccccc1CS(=O)(=O)c1nnc([C@H](CC(C)C)NC(=O)OC(C)(C)C)o1 | 14.9 µM
CC(C)c1nnc(NC(=O)CCS(=O)(=O)c2nc(-c3cccs3)cc(C(F)(F)F)n2)s1 | 12.8 µM
O=C(/C=C/c1ccc(Cl)cc1)c1cccnc1 | 19.7 µM
COc1ccc(-c2nnc(Nc3nc4c(OC)cccc4s3)o2)cc1 | > 10 µM (inactive)
CN1C[C@H](CNC(=O)OCc2ccccc2)C[C@@H]2c3cccc4c3c(cn4C)C[C@H]21 | 15 µM
CSc1nncc(=O)[nH]1 | 13.1 µM
Cc1cc(NC(c2cccnc2)c2ccc3cccnc3c2O)no1 (stereo not given) | 2.93 µM
CC1CC(C)CN(S(=O)(=O)c2ccc(C(=O)NCCCn3ccnc3)cc2)C1 (stereo not given) | 1.77 µM
Oc1ccc(Cl)cc1-c1cc(-c2ccco2)[nH]n1 | > 10 µM (inactive)
Cn1c(=NC(=O)CCl)sc2ccccc21 | < 0.039 µM

— PubChem BioAssay AID821 (SRMLSC, 2007)
